Screening results from PubChem BioAssay.
Only some compounds are listed: those with a hit (about 2.9% of all), similar ones and a draw of the others.
RanGTP-Imp inh: inhibitors of RanGTP-importin-beta interaction, primary screen, biochemical, FRET, CFP-Ran, YFP-importin-beta, homogeneous. inhibition, % (test concentration not listed). cell-free CFP-Ran/YFP-importin-beta FRET ratio. 300,000 tested, 1.1% active;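 active = more than half of the replicate wells show a fall in the fluorescence ratio signal beyond about 16%, limit read from the data, passing the limit was not always enough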;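 note: 0% = DMSO wells and 100% = Ran loaded with GDP instead of GTP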
PfM18AAP inh: blocks P. falciparum M18 aspartyl aminopeptidase. 290,000 tested, 1.2% active. AID 1822. recombinant PfM18AAP, H-Glu-NHMec fluorogenic cleavage. inhibition, % at 7.35 µM;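 active = inhibition above the campaign mean inhibition over all tested compounds plus 3 SD, cut at about 28% in these data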;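 note: 0% = plate median of test compound wells and 100% = 2 mM ZnCl2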
RBBP9 inh: blocks human serine hydrolase RBBP9 | recombinant RBBP9, FP-Rh probe fluorescence polarization | inhibition, % at 7.94 µM | 220,000 tested, 0.2% active;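 active = inhibition above the campaign mean of all tested compounds plus 3 SD, cut at about 14% in these data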;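 note: plate controls were DMSO wells with RBBP9 for no effect and wells lacking RBBP9 protein for full effect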
Target sequence (O75884 whole entry, looked up): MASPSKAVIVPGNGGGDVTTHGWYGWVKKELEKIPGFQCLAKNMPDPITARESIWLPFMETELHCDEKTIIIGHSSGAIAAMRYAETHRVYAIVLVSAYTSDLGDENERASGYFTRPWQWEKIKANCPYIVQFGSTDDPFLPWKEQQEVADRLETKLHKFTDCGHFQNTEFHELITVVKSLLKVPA
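Controls: DMSO-treated enzyme wells and wells lacking RBBP9 | Material: RBBP9 protein | Technique: Fluorescence polarization | Replication: Single well per compound, no replicates | Buffer or medium: Tris-NaCl-Pluronic buffer, pH 8.0 | Timing: 30 min compound preincubation, 45 min probe labeling, 25 °C | Read-out basis: Percent inhibition from mP, scaled between DMSO and no-protein wells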
Runt-CBFb FRET: inhibitors of human RUNX1 Runt domain binding to CBFb; Q01196+Q13951; Cerulean-Runt/Venus-CBFb FRET ratio 530/480, 1 h; inhibition, % at 20 µM; 220,000 tested, 0.46% active; AID 1496;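 active = inhibition over about 50% at 20 µM in the single-dose screen, limit read from the data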;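 note: 0% = DMSO wells and 100% = excess unlabeled CBFb competitor control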
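test system = Cerulean-Runt domain fusion protein, energy donor | probe or stimulus = Venus-CBFb binding partner, 100 nM | incubation = two 1 h room-temperature incubations shielded from light | detection = fluorescence energy transfer, 422 nm excitation, 530/480 nm emission | measure = loss of energy transfer signal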
Hck Nef HTS: blocks Nef-activated human Hck kinase; P08631; 220,000 tested, 0.68% active; Recombinant Hck-YEEI plus Nef, Z-Lyte FRET kinase assay; inhibition, % at 20 µM;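 active = Hck-Nef kinase inhibition above about 50%, limit read from the data; inactive = inhibition below that limit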;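 note: 0% = DMSO with Hck plus Nef and 100% = Hck alone without Nef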
Target sequence (P08631 whole entry, looked up): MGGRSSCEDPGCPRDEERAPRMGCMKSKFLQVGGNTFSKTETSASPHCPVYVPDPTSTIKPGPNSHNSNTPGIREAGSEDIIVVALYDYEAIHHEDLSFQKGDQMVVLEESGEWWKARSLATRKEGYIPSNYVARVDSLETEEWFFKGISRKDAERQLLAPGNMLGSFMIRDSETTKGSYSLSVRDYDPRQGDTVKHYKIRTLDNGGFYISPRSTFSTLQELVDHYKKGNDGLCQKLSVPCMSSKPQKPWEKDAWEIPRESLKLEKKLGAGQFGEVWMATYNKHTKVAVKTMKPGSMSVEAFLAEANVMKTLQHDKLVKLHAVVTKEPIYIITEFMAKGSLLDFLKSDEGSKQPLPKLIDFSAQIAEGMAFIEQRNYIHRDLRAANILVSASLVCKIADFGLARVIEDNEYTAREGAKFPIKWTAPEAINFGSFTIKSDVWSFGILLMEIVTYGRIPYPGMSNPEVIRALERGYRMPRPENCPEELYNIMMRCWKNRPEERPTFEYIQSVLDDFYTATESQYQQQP
Runt-SMMHC FRET: Runt domain-CBFb-SMMHC interaction inhibition. Q01196+Q13951. Cerulean-Runt/Venus-CBFb-SMMHC FRET ratio 530/480, 1 h. inhibition, % at 20 µM. 220,000 tested, 0.74% active. AID 1434;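 active = mean inhibition across duplicate retests at 20 µM reaching about 50%, limit read from the data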;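 note: 0% = DMSO wells and 100% = wells with excess untagged CBFb-SMMHC; inhibitors lower the FRET ratio by blocking Runt binding to CBFb-SMMHC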
Numbers without * were called inactive; ? = inconclusive; / = no result shown.

SMILES | RanGTP-Imp inh | PfM18AAP inh | RBBP9 inh | Runt-CBFb FRET | Hck Nef HTS | Runt-SMMHC FRET
O=C(/C=C/c1ccccc1Cl)c1cccnc1 | 5 | 28* | -5 | 5 | 0 | 4
Cc1ccc(S(=O)(=O)CCC(=O)NC2CCCC2)cc1 | -3 | -9 | / | / | / | /
COc1ccccc1-c1cn(-c2ccccc2)c(=S)[nH]1 | 3 | 13 | / | / | / | /
CC1=NN(c2nc(-c3ccccc3)cs2)C(=O)C1 | -2 | 9 | 1 | 0 | 0 | 2
CCOC(=O)c1c2ccc(OCC(=O)N/N=C/c3ccc(Cl)cc3)cc2n2ccccc12 | 41* | 1 | -4 | / | 13 | -62
O=C(NNc1ccccc1[N+](=O)[O-])Nc1ccccc1 | -1 | 11 | -8 | 3 | -19 | 3
Fc1cc(Br)ccc1COc1ccc(-c2nnco2)cc1 | 2 | -4 | / | / | / | /
Cc1onc(-c2ccccc2)c1C(=O)/C=C/N(C)C | 17* | -2 | 0 | 0 | 12 | -1
CC(C)Cc1nnc(NC(=O)Cc2cccs2)s1 | 26* | -9 | -12 | 2 | 36 | -5
CCN(CC)Cc1nc2c(c(=O)[nH]1)C1(CCCCC1)Cc1ccccc1-2 | 30* | 1 | -8 | -2 | 1 | 33
CCc1nc2ccc(C(=O)N3CCN(c4ccc([N+](=O)[O-])cc4)CC3)cc2nc1CC | -2 | -4 | / | / | / | /
Cc1csc2ncnc(NNC(=O)c3ccc(Cl)cc3)c12 | 0 | 7 | 8 | 1 | 10 | -2
O=C([C@@H]1Cc2ccccc2CN1)N1CCN(Cc2ccccc2)CC1 | 4 | 4 | / | / | / | /
CCOc1cc(C2C3=C(CCCC3=O)Nc3ccc4ncccc4c32)ccc1O (stereo unspecified) | 22* | 6 | 2 | 0 | 18 | -3
C=CCNc1nc(N2CCOCC2)c(C#N)c2c1CN(C)CC2 | 96* | 9 | -6 | 32 | 2 | 55*
O=C1CN(C(=O)c2ccc(Cl)c(S(=O)(=O)N3CCc4ccccc43)c2)c2ccccc2N1 | -6 | -3 | -5 | 0 | 31 | -3
CCn1nc(NC(=O)c2ccncc2)c2cc3cc(C)ccc3nc21 | 12 | 4 | -2 | 8 | 6 | 22
O=c1nccc(N/N=C/c2ccccc2O)[nH]1 | 3 | 29* | / | / | / | /
O=[N+]([O-])c1ccc(N=Cc2sc3ccccc3c2O)cc1 | 37* | 0 | -9 | 40 | 3 | 105*
CN1/C(=C\C=N\O)C(C)(C)c2ccccc21 | 4 | 1 | -3 | 0 | -9 | 0
Cc1[nH]c(C)c(S(=O)(=O)NCc2ccco2)c1C(=O)N1CCCCC1 | -1 | 7 | / | / | / | /
N#Cc1ccc(Oc2cccc3cccnc23)c([N+](=O)[O-])c1 | 35* | -3 | / | / | / | /
CCN(CC)c1ccc2ccc(=O)oc2c1 | 95* | 1 | -2 | 39 | 114* | 92*
O=c1oc2c(CN3CCN(CCO)CC3)c(O)ccc2cc1-c1ccccn1 | 156* | 13 | -2 | 11 | -18 | 80*
Cc1cc(C(=O)Nc2ccccc2C)n(-c2ccccc2)n1 | 3 | -6 | / | / | / | /
SMILES | RanGTP-Imp inh | PfM18AAP inh | RBBP9 inh | Runt-CBFb FRET | Hck Nef HTS | Runt-SMMHC FRET
O=C1OC(/C(=C\Nc2cc(Cl)ccc2O)[N+](=O)[O-])c2ccccc21 (stereo unspecified) | -3 | 41* | -2 | 29 | 15 | 13
CCn1c(SCC(=O)c2ccccc2)nc2sc3c(c2c1=O)CCN(C)C3 | 8 | 5 | -16 | 10 | 5 | 85*
CC(C)c1cc(NCCOCCO)n2c(nc3ccccc32)c1C#N | ? | 0 | / | / | / | /
N#Cc1c(N)nc2c3c(sc(=N)c2c1N)NC(=O)CC3c1c(F)cccc1Cl (stereo unspecified) | 85* | 11 | 6 | 8 | 13 | 9
CN1/C(=C/C=C(/C#N)C(N)=O)C(C)(C)c2ccccc21 | 115* | -9 | -8 | 61* | 2 | -14
Cc1[nH]n(-c2ccccc2)c(=O)c1/C=N/NC(=O)C(C)C | 7 | -2 | -1 | -2 | 0 | 0
O=C(NCc1ccco1)c1ccc2c(c1)N(Cc1ccccc1)C(=O)CS2=O (stereo unspecified) | -3 | 26 | -6 | / | 13 | -3
COc1ccc(C(=O)c2c(N)sc3c2CCN(C)C3)cc1 | 10 | 2 | / | / | / | /
Cc1cc(C)c(NC(=O)C2=COCCO2)c(C)c1 | -3 | / | / | / | / | /
CC(CC(=O)NCc1ccco1)S(=O)(=O)c1ccc2c(c1)CCN2C(=O)C1CC1 (stereo unspecified) | -1 | 0 | / | / | / | /
O=C1c2ccccc2C(=O)C2OC12 (stereo unspecified) | 5 | 29* | / | / | / | /
Cc1cc(C)cc(C(=O)NCC(=O)OCC(=O)NCc2ccco2)c1 | 4 | 31* | 6 | -1 | 15 | -2
O=C(COC(=O)c1c(F)cccc1F)c1ccc[nH]1 | 6 | 2 | 2 | -2 | 4 | 0
Cc1c(N=Cc2cc(Br)cc(Br)c2O)cccc1C(=O)O | -25 | 34* | 11 | -15 | 8 | -57
Cc1ccc(N(C(=O)c2csnn2)C(C(=O)NC2CCCCC2)c2ccco2)cc1 (stereo unspecified) | 4 | 8 | / | / | / | /
Cc1ccc2nc3c(cc(C(=O)NC4CCCC4)c(=N)n3C3CCCCC3)c(=O)n2c1 | 182* | 3 | / | / | / | /
CC(=O)Oc1ccc(C(c2ccc(OC(C)=O)cc2)c2ccccn2)cc1 | 2 | 0 | 25* | 0 | -8 | 0
COCCCNC(=O)/C(C#N)=C/c1c(N2CCN(c3ccccc3)CC2)nc2c(C)cccn2c1=O | 32* | -10 | / | / | / | /
CN(C)/C=C1/N=C(c2ccccc2)OC1=O | -1 | 13 | -3 | 0 | 3 | 6
CCn1c(C)c(C(C)=O)c(N2CCN(C(c3ccccc3)c3ccccc3)CC2)nc1=S | 57* | 2 | 1 | 18 | -6 | 23
COc1cc2[nH]c(=S)nc(NCc3cccnc3)c2cc1OC | 0 | 30* | / | / | / | /
O=c1[nH]c(Nc2ccc(F)cc2)cc2ccccc12 | 54* | 8 | 1 | 13 | 8 | 15
CCN1CCN(c2cc(N3CCN(C(=O)c4ccco4)CC3)c3c4c(onc24)-c2ccccc2C3=O)CC1 | 10 | 22 | / | / | / | /
Cn1c(CNC(=O)c2ccc3c(c2)OCO3)nnc1SCC(=O)Nc1ccccc1F | ? | 2 | / | / | / | /
CC(=O)c1sc2ccccc2c1OC(=O)c1ccco1 | 38* | 7 | -10 | 13 | 32 | 37
CCOc1ccccc1N=c1oc2cc(O)ccc2cc1C(=O)NCC1CCCO1 (stereo unspecified) | 180* | -2 | -1 | 53* | 59* | 59*
